V1aR counter: counter-screen for oxytocin receptor agonists: human V1a receptor agonists; CHO-V1R cells, Fluo-8 calcium fluorescence, agonist mode; 0% DMSO, 100% 3 nM vasopressin; activation, % at 3 µM; hit rate 0.25% among 320,000;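 active means activation above the mean activation of all tested compounds plus 3 SD, per screening run, cut at about 20% in these data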;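 further: signal is peak over basal fluorescence ratio across a 100 second FLIPR read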
OXTR agonist: agonists of human oxytocin receptor. P30559. CHO-OTR cells, Fluo-8 calcium fluorescence; normalized: DMSO 0%, oxytocin 100%. activation, % at 3 µM. hit rate 0.32% among 320,000. AID 2435;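 active means activation above the mean of all tested compounds plus 3 SD, cutoff set per screening run, cut at about 20% in these data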;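 further: peak over basal fluorescence ratio from a 100 s FLIPR kinetic read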
TRPML3 agonist: agonists of human TRPML3 channel; Q8TDD5; HEK293 TRPML3-YFP, Fluo-8 calcium fluorescence; 100% = the carbachol control signal; activation, % at 3 µM; hit rate 0.29% among 220,000;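 active means activation above its plate's cutoff, the mean activation of the plate's test wells plus 3 SD, cut at about 12% in these data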;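 further: 0% = DMSO only wells and 100% = carbachol wells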
Target sequence (Q8TDD5 whole entry, looked up): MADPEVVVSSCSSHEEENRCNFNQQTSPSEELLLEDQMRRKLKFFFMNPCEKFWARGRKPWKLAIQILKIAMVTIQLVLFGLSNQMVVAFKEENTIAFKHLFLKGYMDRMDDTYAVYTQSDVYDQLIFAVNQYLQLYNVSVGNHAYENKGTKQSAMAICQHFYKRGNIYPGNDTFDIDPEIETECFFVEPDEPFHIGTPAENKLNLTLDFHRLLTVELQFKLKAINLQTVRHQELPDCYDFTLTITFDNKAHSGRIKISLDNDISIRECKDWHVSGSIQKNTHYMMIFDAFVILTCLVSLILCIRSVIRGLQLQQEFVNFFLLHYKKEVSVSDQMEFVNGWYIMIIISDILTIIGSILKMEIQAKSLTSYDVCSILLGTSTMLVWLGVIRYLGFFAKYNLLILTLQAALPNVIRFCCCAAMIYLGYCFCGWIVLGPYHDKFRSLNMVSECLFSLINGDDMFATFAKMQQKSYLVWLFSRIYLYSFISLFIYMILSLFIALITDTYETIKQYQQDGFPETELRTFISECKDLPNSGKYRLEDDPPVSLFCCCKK
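Test system: TRPML3-YFP stable HEK293 cells. Doses: single point at 3 µM. Incubation: dye loading 1 h 37 °C then 30 min ambient, 125 s read. Signal: Fluo-8 calcium dye fluorescence, ex 470-495, em 515-575 nm. Measure: percent activation from peak-to-basal fluorescence ratio, scaled between DMSO and carbachol.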
zfTRPN1 agonist: agonists of zebrafish TRPN1 channel | HEK293 zebrafish TRPN1-YFP, Fluo-8 calcium fluorescence; 100% = response to 87 µM carbachol | activation, % at 3 µM | hit rate 0.18% among 220,000 | AID 1424;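 active means activation above its plate's cutoff, the mean activation of test wells on that plate plus 3 SD, cut at about 19% in these data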;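 further: 0% = DMSO alone and 100% = 87 µM carbachol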
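Material – zebrafish TRPN1-YFP in HEK293 cells · Doses – 3 µM single point · Schedule – dye 1 h 37 °C plus 30 min RT · Signal – Fluo-8 calcium fluorescence, excitation 470-495 nm, emission 515-575 nm · Read-out – % activation versus carbachol response · Control set – carbachol high, DMSO low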
OXTR potentiate: human OXTR potentiation. P30559. CHO-OTR cells, Fluo-8 calcium fluorescence, potentiator mode; 0% = oxytocin EC15, 100% = EC100. hit rate 0.061% among 320,000. activation, % at 3 µM;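 active means activation above that plate's cutoff, the mean activation of tested compounds plus 3 SD, cut at about 6.6% in these data, passing the limit was not always enough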;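 further: 100% uses oxytocin at 75 nM as the full agonist control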
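Assay system: CHO cell line stably expressing human OTR. Reagent: EC15 oxytocin agonist. Dosing: single dose, 3.0 µM nominal final compound concentration. Timing: compound 6 min at room temperature before oxytocin, 100 s read. Signal: kinetic Fluo-8 calcium fluorescence. Controls: oxytocin EC15 low and EC100 high.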
OXTR agonist cf: confirmation of human oxytocin receptor agonists; shares compounds with OXTR agonist; hit rate 20% among 390; CHO-OTR cells, Fluo-8 calcium fluorescence, agonist; activation, % at 3 µM;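 active means mean activation above about 20% derived from the earlier single-dose screen, limit read from the data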;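 further: peak over minimum fluorescence ratio per well during a 100 second FLIPR read; 0% = DMSO alone and 100% = oxytocin high control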
V1aR counter 3x: counter-screen for oxytocin receptor agonists: V1a receptor agonists; CHO-V1R cells, Fluo-8 calcium fluorescence, agonist; shares compounds with OXTR agonist; AID 434991; activation, % at 3 µM; hit rate 10% among 390;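 active means mean activation over triplicate exceeds the hit threshold set in the earlier primary screen, cut at about 20% in these data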;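 further: peak over basal fluorescence ratio within a 100 second read; 0% = DMSO alone and 100% = 3 nM vasopressin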
* = called active by the depositor; . = no result shown. Compounds with a hit are over-represented: about 0.58% of the library has one in this group of screens.

SMILES | V1aR counter | OXTR agonist | TRPML3 agonist | zfTRPN1 agonist | OXTR potentiate | OXTR agonist cf | V1aR counter 3x
Cc1c(OC(C)C(=O)NCc2ccccn2)ccc2c3c(c(=O)oc12)CCCC3 (stereo unspecified) | 5 | 2 | . | . | -11 | . | .
CC(=O)OCCn1c(C)[n+](CCOC(C)=O)c2cc(Cl)c(Cl)cc21 | 2 | 1 | 0 | 0 | 9 | . | .
COc1cc(C(=O)NCc2cccnc2)ccc1OCC(=O)Nc1cccc(C(F)(F)F)c1 | 18 | 23* | . | . | -8 | 7 | 8
O=C(NCCN1CCCCC1)Nc1ccc(F)cc1F | 2 | 0 | . | . | 2 | . | .
COc1ccccc1C(=O)NCC(=O)N1CCN(c2ncccn2)CC1 | 0 | 1 | . | . | -5 | . | .
CC(=O)Nc1ccc(NC(=O)C(C)OC(=O)/C(C#N)=C/c2ccc(N(C)C)cc2)cc1 (stereo unspecified) | 16 | 20* | . | . | -23 | 13 | 13
Clc1cccc2c1Sc1ccccc1CC2N1CCNCC1 (stereo unspecified) | 16 | 22* | 1 | -1 | -7 | 8 | 5
COc1ccc(OC)c(N(CC(=O)N2CCC(C)CC2)S(=O)(=O)c2ccccc2)c1 | -1 | -1 | 8 | 0 | -1 | . | .
COc1ccc(N2CCN(CCCNC(=O)Cn3c(=O)c4cccn4c4ccccc43)CC2)cc1 | 0 | -1 | . | . | -3 | . | .
CCOC(=O)c1c(C)n(-c2ccc(C)cc2)c2ccc(OCC(O)CNCC3CCCO3)cc12 (stereo unspecified) | 10 | 20* | 0 | -1 | -11 | 9 | 3
CCOc1ccc(OCC)c(NC(=O)CSc2nnnn2CC)c1 | 0 | 22* | 0 | -1 | -16 | -1 | -1
Cn1cccc1P(=O)(c1cccn1C)c1cccn1C | 0 | 31* | 0 | 0 | -13 | 1 | 1
CC1=NN(c2ccc(C)cc2C)C(=O)C1C(c1ccccc1O)C1C(=O)N(c2ccc(C)cc2C)N=C1C (stereo unspecified) | 0 | 1 | 1 | 0 | 0 | . | .
CC(Oc1ccc(Cl)cc1)C(=O)NNC(=S)NC(=O)c1ccco1 (stereo unspecified) | 11 | 26* | 1 | 19 | -13 | 38* | 42*
Cc1ccc(Cl)cc1N1CCN(CC(=O)Nc2ccc(CN3CCCCC3)cc2)CC1 | 12 | 28* | 9 | 14 | -14 | 19 | 13
CC(C)n1nnnc1SCC(=O)N1CCN(Cc2ccc3c(c2)OCCO3)CC1 | 1 | 1 | . | . | -12 | . | .
CC(=O)c1ccc(N(CC(=O)NC2CCCC2)C(=O)CCC(=O)Nc2cc(C)on2)cc1 | -1 | 1 | . | . | -7 | . | .
CCCC1(c2ccccc2)NC(=O)N(CC(=O)Nc2cc(C)ccc2OC)C1=O (stereo unspecified) | 7 | 24* | . | . | -12 | 10 | 4
COc1cccc(OC)c1C(=O)Nc1ccccc1C(=O)N1CCCCCC1 | -1 | -1 | . | . | 4 | . | .
Cc1cc(C(c2ccc(O)cc2)c2cc(C)c(O)cc2C)c(C)cc1O | 18 | 41* | . | . | -26 | 40* | 26*
C[C@H]1CC[C@H]2C(=O)N[C@H](Cc3ccccc3)C(=O)N2[C@@H]1c1ccccc1 | 0 | 30* | 0 | 1 | -15 | 5 | -1
CCCCn1c(N)c(N(CC(C)C)C(=O)c2cc(-c3ccncc3)nc3ccccc23)c(=O)[nH]c1=O | -1 | -1 | . | . | -12 | . | .
CC(C)(C)N(NC(=O)Nc1ccc(Cl)c(Cl)c1)C(=O)c1ccccc1 | 8 | 20* | 3 | 8 | -27 | 10 | 10
COC1=CC(=Cc2c(N)n3nc(CC(=O)N4CCOCC4)sc3nc2=O)C=C(OC)C1=O | 8 | 21* | . | . | 0 | 55* | 97*
O=c1c2ccccc2ncn1-c1ccc([N+](=O)[O-])cc1[N+](=O)[O-] | 15 | 21* | . | . | -16 | 0 | 1
SMILES | V1aR counter | OXTR agonist | TRPML3 agonist | zfTRPN1 agonist | OXTR potentiate | OXTR agonist cf | V1aR counter 3x
C=CCNc1ncnc2c1[nH]c1ccc(Cl)cc12 | 12 | 22* | 6 | 8 | -6 | 12 | 10
CN(C)CCCN1C(=O)c2cccc3c(Br)ccc(c23)C1=O | 1 | 0 | 1 | 0 | 2 | . | .
COc1cccc(NC(=S)N2CCN(C)CC2)c1 | 1 | 1 | . | . | 0 | . | .
CCC(C)N1C(=O)/C(=C/c2c(NCCCOC(C)C)nc3c(C)cccn3c2=O)SC1=S (stereo unspecified) | 18 | 21* | 2 | 2 | -7 | 37* | 85*
C#CCOCCOCCOCCNc1nc(N2CCN(C(=O)CCCCCCCCCCNC(=O)[C@H](CCCCN)n3cc(C[C@@H](C)CC)nn3)CC2)nc(N2CCN(C(=O)CCCCCCCCCCNC(=O)[C@@H]([C@H](C)O)n3cc(C)nn3)CC2)n1 | 16 | 4 | . | . | -8 | . | .
O=C(N/N=C1\C2CN3CCN(C2)CC1(c1ccccc1)C3)c1ccc(F)cc1 | 0 | 0 | 1 | 1 | -4 | . | .
CCc1nnc(NC(=O)CN2CCN(Cc3ccc(C)cc3)CC2)s1 | 0 | 0 | . | . | 1 | . | .
CC1=NN2C(=N)/C(=C\c3cc(C)n(Cc4ccccc4)c3C)C(=O)N=C2S1 | 8 | 22* | 0 | 2 | -19 | 4 | 8
Cc1nc2ccccc2c(=O)n1CCc1ccc(O)cc1 | 6 | 3 | . | . | -10 | . | .
Cc1ccc(-c2cc(NC(=O)c3ccccc3)on2)cc1 | 10 | 20* | . | . | -18 | 7 | 5
COC(C(=O)Nc1ccc(S(=O)(=O)Nc2ccc(F)cc2)cc1)c1ccccc1 (stereo unspecified) | 16 | 20* | 6 | 15 | -10 | 23* | 14
Cc1cccc(CSc2ccc3nnc(-c4cccs4)n3n2)c1 | 0 | -1 | 0 | -1 | -12 | . | .
Cc1ncc(CN2CCC(CO)(CCOc3ccccc3)CC2)s1 | 0 | 21* | 1 | 2 | -7 | 0 | 0
CC(C)Cn1cnc2c(c(-c3ccccc3)c(-c3ccccc3)n2Cc2ccco2)c1=N | 8 | 5 | 0 | -2 | -14 | . | .
CC(=O)Nc1ccc(OCC(O)Cn2c3ccccc3c3ccccc32)c(C)c1 (stereo unspecified) | 13 | 22* | 2 | 5 | -13 | 9 | 8
CCOC(=O)C(Cc1ccc(O)cc1)NC(=O)CCc1c[nH]c2ccccc12 (stereo unspecified) | 17 | 23* | . | . | -21 | 19 | 3
Cc1ccc(N/N=C(\C#N)C(N)=S)c(C)c1 | 11 | 24* | 2 | 4 | -12 | 7 | 6
